Source: ChEMBL document CHEMBL1143580 (J Med Chem, 2005)

Legend:
[1] = Inhibitory constant for [3H]YM-09151-2 binding to Dopamine receptor D2-like in porcine striatal membranes; assay type: cell membranes, Sus scrofa, Striatum, Membrane
Rattus norvegicus [2] = organism: Rattus norvegicus; assay: Amount of cAMP level in rat neostriatal membranes after incubation at 1 uM; assay type: functional
Summary of the method: (§1)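 Rat striatal membranes; adenylyl cyclase reaction in 0.1 M Tris-HCl pH 8.3, 10 mM MgCl2, 0.1 M KCl, 37 °C, 60 min; compounds at 1, 10, 100 µM. Stopped with HCl (final 0.01 M) plus 5 min boiling, centrifuged, filtered. cAMP quantified by reverse-phase HPLC at 254 nm against standards, confirmed by cAMP EIA; pmol/mg protein, mean ± SEM of triplicates.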

Rattus norvegicus [3] = organism: Rattus norvegicus; assay: Amount of cAMP level in rat neostriatal membranes after incubation at 10 uM; assay type: functional; summary of the method: as §1
Rattus norvegicus [4] = organism: Rattus norvegicus; assay: Amount of cAMP level in rat neostriatal membranes after incubation at 100 uM; assay type: functional; summary of the method: as §1
Rattus norvegicus [5] = organism: Rattus norvegicus; assay: Amount of cGMP level in rat neostriatal membranes after incubation at 10 uM; assay type: functional
Summary of the method: (§2)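 Rat striatal membranes in 0.1 M phosphate buffer pH 7.0 with MgCl2 and 2.25 mM IBMX at 37 °C; reaction started with 54 µM GTP, 60 min at 37 °C; compounds at 0.1, 1.0, 10 µM. Stopped with HCl, boiled 5 min, centrifuged, filtered; cGMP measured by reverse-phase HPLC at 254 nm against standards, confirmed by cGMP EIA; mean ± SEM of triplicates.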

Rattus norvegicus [6] = organism: Rattus norvegicus; assay: Amount of cGMP level in rat neostriatal membranes after incubation at 0.1 uM; assay type: functional; summary of the method: as §2
Rattus norvegicus [7] = organism: Rattus norvegicus; assay: Amount of cGMP level in rat neostriatal membranes after incubation at 1.0 uM; assay type: functional; summary of the method: as §2
[8] = Inhibitory constant for [3H]YM-09151-2 binding to Dopamine receptor D2-like in porcine striatal membranes; NA= not active until 1e-5M; assay type: cell membranes, Sus scrofa
[9] = target: Adenylate cyclase type 2 (Rattus norvegicus) (UniProt P26769); assay: Inhibition of basal striatal adenylyl cyclase activity in rat neostriatal membrane at 100 uM; assay type: functional, cell membranes
Chain of Adenylate cyclase type 2 (Rattus norvegicus) (P26769 whole entry): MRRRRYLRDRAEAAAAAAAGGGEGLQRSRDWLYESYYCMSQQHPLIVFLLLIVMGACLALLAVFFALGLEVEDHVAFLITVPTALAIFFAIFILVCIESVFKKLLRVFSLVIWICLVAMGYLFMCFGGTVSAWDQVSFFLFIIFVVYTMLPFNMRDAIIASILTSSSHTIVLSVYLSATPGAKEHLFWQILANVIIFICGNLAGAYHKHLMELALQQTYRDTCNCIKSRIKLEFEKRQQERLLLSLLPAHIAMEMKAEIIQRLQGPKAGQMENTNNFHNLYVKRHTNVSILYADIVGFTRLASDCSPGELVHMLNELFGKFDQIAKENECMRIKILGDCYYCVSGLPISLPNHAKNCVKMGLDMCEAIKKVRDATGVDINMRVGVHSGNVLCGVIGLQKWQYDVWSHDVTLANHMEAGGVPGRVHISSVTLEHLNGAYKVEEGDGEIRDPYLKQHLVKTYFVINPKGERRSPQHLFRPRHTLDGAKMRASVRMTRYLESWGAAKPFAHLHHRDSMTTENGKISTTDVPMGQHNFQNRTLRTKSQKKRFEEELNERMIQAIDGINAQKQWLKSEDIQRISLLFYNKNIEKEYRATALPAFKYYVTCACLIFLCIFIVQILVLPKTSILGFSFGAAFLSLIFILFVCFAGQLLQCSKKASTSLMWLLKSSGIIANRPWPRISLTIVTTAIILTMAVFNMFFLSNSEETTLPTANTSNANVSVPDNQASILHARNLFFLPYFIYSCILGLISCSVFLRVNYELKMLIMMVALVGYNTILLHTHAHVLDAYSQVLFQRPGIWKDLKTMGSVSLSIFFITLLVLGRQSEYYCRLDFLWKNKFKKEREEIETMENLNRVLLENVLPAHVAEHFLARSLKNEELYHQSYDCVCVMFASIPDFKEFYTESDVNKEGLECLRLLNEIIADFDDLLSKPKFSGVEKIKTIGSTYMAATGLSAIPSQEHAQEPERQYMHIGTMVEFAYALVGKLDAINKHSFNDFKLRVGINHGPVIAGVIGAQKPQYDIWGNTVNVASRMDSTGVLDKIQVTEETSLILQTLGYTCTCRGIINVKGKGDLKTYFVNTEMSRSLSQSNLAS
Summary of the method: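 Rat striatal membranes incubated 60 min at 37 °C in 0.1 M Tris-HCl pH 8.3, 10 mM MgCl2, 0.1 M KCl. Reaction stopped with HCl (0.01 M final) and 5 min boiling. Filtered supernatant analysed for cAMP by reverse-phase HPLC at 254 nm against standards, confirmed by cAMP EIA. Tested at 1, 10 and 100 µM. Triplicates reported as mean ± SEM.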

Rattus norvegicus [10] = organism: Rattus norvegicus; assay: Amount of cGMP in rat neostriatal membranes after incubation at 10 uM; assay type: functional; summary of the method: as §2
Rattus norvegicus [11] = organism: Rattus norvegicus; assay: Amount of cGMP in rat neostriatal membranes after incubation at 0.1 uM; assay type: functional; summary of the method: as §2
Rattus norvegicus [12] = organism: Rattus norvegicus; assay: Amount of cGMP in rat neostriatal membranes after incubation at 1.0 uM; assay type: functional; summary of the method: as §2
Rattus norvegicus [13] = organism: Rattus norvegicus; assay: Decrease of basal cAMP concentration mediated by striatal adenylyl cyclase activity in rat neostriatal membrane at 100 uM; assay type: functional; summary of the method: as §1
[14] = Inhibitory constant for Dopamine receptor D1-like
[15] = Inhibitory constant for Dopamine receptor D2-like

Row | SMILES | Ki [1] [nM] | cGMP content (pmol/mg protein) (Rattus norvegicus [5]) | cGMP content (pmol/mg protein) (Rattus norvegicus [6]) | cGMP content (pmol/mg protein) (Rattus norvegicus [7]) | also measured
1 | C=CCN(C)[C@@H]1Cc2cc(F)c(O)cc2[C@H]1c1ccccc1 | 960 |  |  |  | 
2 | Br.CN(C)[C@@H]1Cc2cc(O)c(F)cc2[C@H]1c1ccccc1 |  |  |  |  | Ki [8]: Not Active
3 | CN[C@@H]1Cc2cc(F)c(O)cc2[C@H]1c1ccccc1 | 5100 |  |  |  | 
4 | CN[C@@H]1Cc2cc(OC)c(F)cc2[C@H]1c1ccccc1 | 3100 |  |  |  | 
5 | N[C@@H]1Cc2cc(F)c(O)cc2[C@H]1c1ccccc1 | 19000 |  |  |  | 
6 | CCCN(CCc1ccccc1)CCc1cccc(O)c1 |  | 3.78 | 10.4 | 7.45 | cAMP content (pmol/mg protein) (Rattus norvegicus [2]): 104; cAMP content (pmol/mg protein) (Rattus norvegicus [3]): 93.1; cAMP content (pmol/mg protein) (Rattus norvegicus [4]): 79.3; inhibition [9]: 25%
7 | CCN1CCCC1CNC(=O)c1cc(S(N)(=O)=O)ccc1OC (stereo not drawn) |  | 17.7 | 12.5 | 17.3 | 
8 | CN(C)[C@@H]1Cc2cc(F)c(O)cc2[C@H]1c1ccccc1 | 4500 |  |  |  | 
9 | C=CCN(C)[C@@H]1Cc2cc(O)c(F)cc2[C@H]1c1ccccc1 | 640 |  |  |  | 
10 | CN[C@@H]1Cc2cc(O)c(F)cc2[C@H]1c1ccccc1 | 4300 |  |  |  | 
11 | N[C@@H]1Cc2cc(O)c(F)cc2[C@H]1c1ccccc1 | 15000 |  |  |  | 
12 | CN[C@@H]1Cc2cc(F)c(OC)cc2[C@H]1c1ccccc1 | 2600 |  |  |  | 
13 | COc1cc2c(cc1F)C[C@@H](N)[C@@H]2c1ccccc1 | 17000 |  |  |  | 
14 | CN1CCc2cc(Cl)c(O)cc2[C@@H](c2ccccc2)C1 |  |  |  |  | cGMP content (pmol/mg protein) (Rattus norvegicus [10]): 6.15; cGMP content (pmol/mg protein) (Rattus norvegicus [11]): 11.5; cGMP content (pmol/mg protein) (Rattus norvegicus [12]): 6.62
15 | CCCN(CCC)[C@@H]1Cc2cc(F)c(O)cc2[C@H]1c1ccccc1 | 920 | 4.37 | 11.6 | 7.32 | 
16 | CCCN(CCC)[C@@H]1Cc2cc(O)c(F)cc2[C@H]1c1ccccc1 | 12000 |  |  |  | 
17 | NCCc1ccc(O)c(O)c1 |  | 4.02 | 11.7 | 6.15 | cAMP content (pmol/mg protein) (Rattus norvegicus [2]): 95.1; cAMP content (pmol/mg protein) (Rattus norvegicus [3]): 89.8; cAMP content (pmol/mg protein) (Rattus norvegicus [4]): 85.6
18 | CN1CCc2cc(F)c(O)cc2C1C1(c2ccccc2Cl)CC1 (stereo not drawn) |  |  |  |  | Ki [14]: 0.18 nM; Ki [15]: 450 nM
19 | Oc1cc2c(cc1O)C(c1ccccc1)CNCC2 (stereo not drawn) |  | 18.2 | 12.4 | 17.4 | 

More lines, main results first:

Row | Ki [1] [nM] | SMILES | cGMP content (pmol/mg protein) (Rattus norvegicus [5]) | cGMP content (pmol/mg protein) (Rattus norvegicus [6]) | cGMP content (pmol/mg protein) (Rattus norvegicus [7]) | also measured
20 | 550 | CCCN(CCC)[C@@H]1Cc2cc(OC)c(F)cc2[C@H]1c1ccccc1 |  |  |  | 
21 | 270 | CCCN(C)[C@@H]1Cc2cc(OC)c(F)cc2[C@H]1c1ccccc1 | 3.78 | 11.2 | 4.96 | cAMP content (pmol/mg protein) (Rattus norvegicus [2]): 105; cAMP content (pmol/mg protein) (Rattus norvegicus [3]): 103; cAMP content (pmol/mg protein) (Rattus norvegicus [4]): 84.6
22 | 240 | CCCN(C)[C@@H]1Cc2cc(O)c(F)cc2[C@H]1c1ccccc1 | 5.56 | 11.5 | 7.45 | 
23 | 310 | C=CCN(C)[C@@H]1Cc2cc(OC)c(F)cc2[C@H]1c1ccccc1 |  |  |  | 
24 | 12000 | COc1cc2c(cc1F)[C@@H](c1ccccc1)[C@H](N)C2 |  |  |  | 
25 | 650 | CCCN(C)[C@@H]1Cc2cc(F)c(O)cc2[C@H]1c1ccccc1 | 1.78 | 10.9 | 5.79 | cAMP content (pmol/mg protein) (Rattus norvegicus [2]): 103; cAMP content (pmol/mg protein) (Rattus norvegicus [3]): 93; cAMP content (pmol/mg protein) (Rattus norvegicus [4]): 74.4; Decrease (Rattus norvegicus [13]): 30%
26 | 480 | CCCN(C)[C@@H]1Cc2cc(F)c(OC)cc2[C@H]1c1ccccc1 | 3.9 | 10.4 | 6.86 | 
27 | 1900 | COc1cc2c(cc1F)C[C@@H](N(C)C)[C@@H]2c1ccccc1 |  |  |  | 
28 | 640 | C=CCN(C)[C@@H]1Cc2cc(F)c(OC)cc2[C@H]1c1ccccc1 |  |  |  | 
29 | 4300 | COc1cc2c(cc1F)[C@@H](c1ccccc1)[C@H](N(C)C)C2 |  |  |  | 
30 | 170 | CCCN(CCC)[C@@H]1Cc2cc(F)c(OC)cc2[C@H]1c1ccccc1 | 5.79 | 10.6 | 6.97 | 
